Results on seven compounds are retold here after ChEMBL document CHEMBL2331165, “Semisynthesis and myocardial activity of thaliporphine N-homologues” (2013).

In experiment [1] the test system is Heart. Kind of experiment: Myocardial activity in Wistar-Kyoto rat heart assessed as heart rate level at 10 uM relative to untreated control. It is filed as functional. The method, boiled down:
(§1)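 Right atria from male Wistar-Kyoto rat hearts in an organ bath of Tyrode's solution gassed with CO2−O2 (1:19) at 36 ± 0.2 °C. Spontaneous beating rate recorded and expressed as % of the pre-treatment control. Means from four to five experiments.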

Experiment [2] deals with Heart. As to the kind of experiment: Myocardial activity in Wistar-Kyoto rat heart assessed as heart rate level at 30 uM relative to untreated control. It is filed as functional. The essentials: as §1
A short description of experiment [3]: Myocardial activity in Wistar-Kyoto rat right atrium exposed to electrical stimulation driven at 2 Hz assessed as muscle contraction at 3 uM relative to untreated control. It is filed as functional, Muscle tissue.
Experiment [4] is described as follows: Myocardial activity in Wistar-Kyoto rat right atrium exposed to electrical stimulation driven at 2 Hz assessed as muscle contraction at 30 uM relative to untreated control. In kind it is functional, Muscle tissue.
Experiment [5] can be described thus: Myocardial activity in Wistar-Kyoto rat left atrium exposed to electrical stimulation driven at 2 Hz assessed as muscle contraction at 10 uM relative to untreated control. It is filed as functional, Muscle tissue. The essentials: (§2)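 Left atrial and right ventricular strips from male Wistar-Kyoto rats, electrically driven, in Tyrode's solution gassed with CO2−O2 (1:19) at 36 ± 0.2 °C. Optimal preload 0.5−1.0 g for maximal developed tension. Contraction recorded by force displacement transducer and expressed as % of the pre-treatment control. Means from four to five experiments.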

Experiment [6] can be described thus: Myocardial activity in Wistar-Kyoto rat right ventricle exposed to electrical stimulation driven at 2 Hz assessed as muscle contraction at 3 uM relative to untreated control. In kind it is functional, Muscle tissue. The essentials:
as §2

Experiment [7] in a line: Myocardial activity in Wistar-Kyoto rat left atrium exposed to electrical stimulation driven at 2 Hz assessed as muscle contraction at 30 uM relative to untreated control. In kind it is functional, Muscle tissue. The essentials: as §2
Experiment [8] can be described thus: Myocardial activity in Wistar-Kyoto rat right ventricle exposed to electrical stimulation driven at 2 Hz assessed as muscle contraction at 10 uM relative to untreated control. It is filed as functional, Muscle tissue. The method, boiled down: as §2
In experiment [9] the test system is Heart. As to the kind of experiment: Myocardial activity in Wistar-Kyoto rat heart assessed as heart rate level at 3 uM relative to untreated control. It is filed as functional. The essentials: as §1
A short description of experiment [10]: Myocardial activity in Wistar-Kyoto rat left atrium exposed to electrical stimulation driven at 2 Hz assessed as muscle contraction at 3 uM relative to untreated control. In kind it is functional, Muscle tissue. The method, boiled down:
as §2

The nature of experiment [11]: Myocardial activity in Wistar-Kyoto rat right ventricle exposed to electrical stimulation driven at 2 Hz assessed as muscle contraction at 30 uM relative to untreated control. It is filed as functional, Muscle tissue. The method, boiled down:
as §2

Experiment [12] in a line: Myocardial activity in Wistar-Kyoto rat right atrium exposed to electrical stimulation driven at 2 Hz assessed as muscle contraction at 10 uM relative to untreated control. It is filed as functional, Muscle tissue.
Experiment [13] is filed under the species Rattus norvegicus. As to the kind of experiment: Positive inotropic effect in Wistar-Kyoto rat left atrium exposed to electrical stimulation driven at 2 Hz assessed as muscle contraction at 3 to 30 uM in presence of 3 uM atenolol relative to untreated control. It is filed as functional, tissue-based. Conditions: Cardiac atrium.
The species entered for experiment [14] is Rattus norvegicus. As to the kind of experiment: Positive inotropic effect in Wistar-Kyoto rat left atrium exposed to electrical stimulation driven at 2 Hz assessed as muscle contraction at 3 to 30 uM in presence of 1 uM verapamil relative to untreated control. In kind it is functional, tissue-based. Conditions: Cardiac atrium.
Experiment [15] is filed under the species Rattus norvegicus. As to the kind of experiment: Positive inotropic effect in Wistar-Kyoto rat left atrium exposed to electrical stimulation driven at 2 Hz assessed as muscle contraction at 3 to 30 uM in presence of 1 uM prazosin relative to untreated control. In kind it is functional, tissue-based. Conditions: Cardiac atrium.

Calls of active or inactive are those of the source. The calls are words filed in the database; no cut-off is given here.

For `CCN1CCc2cc(OC)c(O)c3c2[C@@H]1Cc1cc(OC)c(OC)cc1-3`, the Activity stood at 97% in the experiment with Heart [1]; 84% in the experiment with Heart [2]; 93% in [3]; 162% in experiment [4]; 122% in experiment [5]; 100% in experiment [6]. For the same compound, the Activity in experiment [7] amounted to 131%; in [8] it was 108%; in the experiment with Heart [9], 97%; in experiment [10] it was 105%; in experiment [11], 111%; in [12], 127%.
As for `COc1cc2c(cc1OC)-c1c(O)c(OC)cc3c1[C@@H](C2)NCC3`, the Activity in the experiment with Heart [1] came to 96%; in the experiment on Heart [2] it was 79%; in experiment [3] it was 101%; in experiment [4], 105%; in experiment [5], 104%; in experiment [6], 108%. Besides, the Activity in experiment [7] is listed as 105%; in experiment [8] it was 111%; with Heart [9], 100%; in experiment [10], 103%; in experiment [11] it was 120%; in experiment [12] it was 103%.
In the case of `COc1cc2c(cc1OC)-c1c(O)c(OC)cc3c1[C@H](C2)NCC3`, the Activity was determined as 78% in the experiment with Heart [1]; 61% in the experiment on Heart [2]; 99% in [3]; 117% in experiment [4]; 93% in experiment [5]; 102% in experiment [6]. Further, the Activity in [7] stood at 89%; in [8] it was 96%; with Heart [9] it was 91%; in experiment [10], 94%; in [11] it was 90%; in experiment [12], 99%.
As for `CCCN1CCc2cc(OC)c(O)c3c2[C@@H]1Cc1cc(OC)c(OC)cc1-3`, the Activity in the experiment with Heart [1] was determined as 80%; in the experiment with Heart [2], 61%; in [3] it was 103%; in experiment [4], 103%; in experiment [5], 90%; in experiment [6], 95%. For the same compound, the Activity was 74% in [7]; 85% in [8]; 91% in the experiment with Heart [9]; 99% in experiment [10]; 75% in experiment [11]; 103% in experiment [12].
Turning to `COc1cc2c(cc1OC)-c1c(O)c(OC)cc3c1[C@H](C2)N(C)CC3`, the Activity in the experiment with Heart [1] is 86%; in the experiment with Heart [2], 82%; in experiment [3] it was 104%; in experiment [4], 180%; in experiment [5] it was 180%; in experiment [6], 125%. Also, the Activity in experiment [7] was determined as 243%; in [8], 154%; in the experiment on Heart [9] it was 92%; in experiment [10] it was 110%; in experiment [11], 163%; in experiment [12] it was 140%. For the same compound, the outcome in the experiment filed under Rattus norvegicus [13], in the experiment listed under Rattus norvegicus [14] and in the experiment filed under Rattus norvegicus [15] was Active.
Regarding `COc1cc2c(cc1OC)-c1c(O)c(OC)cc3c1[C@@H](C2)N(C)CC3`, the Activity stood at 85% with Heart [1]; 69% with Heart [2]; 106% in experiment [3]; 129% in experiment [4]; 103% in experiment [5]; 93% in experiment [6]. Further, the Activity in experiment [7] was 100%; in experiment [8] it was 80%; in the experiment on Heart [9] it was 92%; in experiment [10] it was 106%; in experiment [11], 72%; in experiment [12], 121%.
With `CCCN1CCc2cc(OC)c(O)c3c2[C@H]1Cc1cc(OC)c(OC)cc1-3`, the Activity turned out to be 79% with Heart [1]; 68% with Heart [2]; 121% in [3]; 141% in experiment [4]; 105% in experiment [5]; 100% in [6]. Besides, the Activity is listed as 99% in experiment [7]; 100% in [8]; 88% with Heart [9]; 101% in experiment [10]; 96% in experiment [11]; 131% in experiment [12].
